# Test results published in ChEMBL document CHEMBL1944564, “Discovery of a novel and potent class of F. tularensis enoyl-reductase (FabI) inhibitors by molecular shape and electrostatic matching” (J Med Chem, 2012).
# Tests used:
# [1] = test system: Escherichia coli; assay: Antibacterial activity against Escherichia coli BW251113 after overnight incubation; type: functional
# Procedure, shortened: (§1)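 Broth microdilution in LB with 2-fold serial dilutions of compound and ciprofloxacin as control.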
# [2] = test system: Staphylococcus aureus; assay: Antibacterial activity against Staphylococcus aureus after overnight incubation; type: functional; procedure, shortened: as §1
# [3] = test system: Bacillus anthracis; assay: Antibacterial activity against Bacillus anthracis after overnight incubation; type: functional
# [4] = Inhibition of N-terminus His-tagged Francisella tularensis subsp. Tularensis Schu4 […] expressed in Escherichia coli […] cells assessed as conversion of crotonyl-CoA and NADH to butyryl-CoA and NAD+ preincubated for 30 mins by measured fluorescence analysis; design: species or system Francisella tularensis subsp. tularensis SCHU S4
# Procedure, shortened: (§2)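 Recombinant N-terminal His-tagged F. tularensis FabI, expressed in E. coli BL21(DE3) and purified by Ni-affinity and size exclusion to >98%, was used at 0.2 μM. Inhibitor in DMSO was preincubated 30 min, then 200 μM crotonyl-CoA was added. The rate of decrease in NADH fluorescence (ex 340/em 450 nm) gave % inhibition versus a DMSO control.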
# [5] = test system: Francisella tularensis; assay: Antibacterial activity against Francisella tularensis after overnight incubation; type: functional
# [6] = test system: Yersinia pestis; assay: Antibacterial activity against Yersinia pestis after overnight incubation; type: functional
# [7] = test system: Escherichia coli; assay: Antibacterial activity against Escherichia coli BW251113 harboring TolC deletion mutation after overnight incubation; type: functional
# [8] = test system: Staphylococcus aureus; assay: Antibacterial activity against methicillin-resistant Staphylococcus aureus after overnight incubation; type: functional; procedure, shortened: as §1
# [9] = test system: DL21 (DE3); assay: Inhibition of N-terminus His-tagged Francisella tularensis subsp. Tularensis Schu4 […] expressed in Escherichia coli […] cells assessed as conversion of crotonyl-CoA and NADH to butyryl-CoA and NAD+ preincubated at 100 uM for 30 mins by fluorescence analysis; conditions: Francisella tularensis subsp. tularensis SCHU S4; procedure, shortened: as §2
compound,measurement,setting,value
Cc1nc2ccccc2n1Cc1ccc(Cl)c(Cl)c1,MIC,[1],50 µg/mL
same,MIC,[2],50 µg/mL
same,MIC,[3],25 µg/mL
same,IC50,[4],3.2 µM
same,MIC,[5],9.4 µg/mL
same,MIC,[6],≥ 50 µg/mL
same,MIC,[7],25 µg/mL
O=C(c1ccc(Cl)cc1)n1cnc2ccccc21,IC50,[4],> 100 µM
Cc1cc2ncn(Cc3ccc(Cl)cc3Cl)c2cc1C,MIC,[1],> 200 µg/mL
same,MIC,[2],38 µg/mL
same,MIC,[3],> 38 µg/mL
same,IC50,[4],0.7 µM
same,MIC,[5],4.3 µg/mL
same,MIC,[6],> 38 µg/mL
same,MIC,[7],19 µg/mL
same,MIC,[8],38 µg/mL
c1ccc(Cn2cnc3ccccc32)cc1,IC50,[4],> 100 µM
Brc1ccc(Cn2cnc3ccccc32)cc1,IC50,[4],27.4 µM
Nc1ncc(Cc2ccc(Cl)cc2)s1,IC50,[4],63 µM
same,inhibition,[9],49%
Clc1ccc(Cn2cnc3ccccc32)cc1Cl,MIC,[1],> 200 µg/mL
same,MIC,[2],50 µg/mL
same,MIC,[3],50 µg/mL
same,IC50,[4],4.7 µM
same,MIC,[5],17.2 µg/mL
same,MIC,[6],25 µg/mL
same,MIC,[7],25 µg/mL
same,MIC,[8],50 µg/mL
Clc1cccc(Cn2cnc3ccccc32)c1,IC50,[4],85 µM
Cc1cc2ncn(Cc3ccc(Cl)cc3)c2cc1C,MIC,[1],> 50 µg/mL
same,MIC,[2],> 50 µg/mL
same,MIC,[3],> 50 µg/mL
same,IC50,[4],0.3 µM
same,MIC,[5],15.6 µg/mL
same,MIC,[6],> 50 µg/mL
same,MIC,[7],12.5 µg/mL
Nc1nc2ccccc2n1Cc1ccc(Cl)cc1,IC50,[4],> 100 µM
Cc1ccc(Cn2cnc3ccccc32)cc1,IC50,[4],90 µM
Clc1ccc(Cn2cnc3ccccc32)c(Cl)c1,IC50,[4],22 µM
O=C(NC(=O)c1cc(-c2ccc(Cl)cc2)oc1C(F)(F)F)c1ccccc1O,inhibition,[9],39%
COc1ccc(Cn2cnc3ccccc32)cc1,IC50,[4],38 µM
Fc1ccc(Cn2cnc3ccccc32)cc1,IC50,[4],> 100 µM
Cc1cc2ncn(Cc3ccc(Cl)c(Cl)c3)c2cc1C,MIC,[1],> 200 µg/mL
same,MIC,[2],25 µg/mL
same,MIC,[3],9.4 µg/mL
same,IC50,[4],0.3 µM
same,MIC,[5],7.8 µg/mL
same,MIC,[6],≥ 50 µg/mL
same,MIC,[7],6.25 µg/mL
same,MIC,[8],50 µg/mL
Cc1cc2ncn(C(=O)c3cccc(Cl)c3)c2cc1C,IC50,[4],> 100 µM
Clc1ccc(Cn2cnc3ccccc32)cc1,IC50,[4],27 µM
same,inhibition,[9],70%
